Our source for the Ki values is BindingDB's records for doi:10.1016/s0960-894x(01)00689-8 (Niddk, 2001).

A value given as a limit tells only on which side of the number the result lay.

One test deals with Mu-type opioid receptor (Rattus norvegicus, UniProt P33535). The test is described as follows: Binding affinity for mu opioid receptor by displacing [3H]-DAMGO was determined. A digest of the protocol: (§1)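 Radioligand displacement binding at opioid receptors, with Ki values derived. Each receptor used its own radioligand: mu was [3H]DAMGO, delta was [3H]DADL and kappa was [3H]U69593.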
Mu-type opioid receptor, sequence (P33535 whole entry): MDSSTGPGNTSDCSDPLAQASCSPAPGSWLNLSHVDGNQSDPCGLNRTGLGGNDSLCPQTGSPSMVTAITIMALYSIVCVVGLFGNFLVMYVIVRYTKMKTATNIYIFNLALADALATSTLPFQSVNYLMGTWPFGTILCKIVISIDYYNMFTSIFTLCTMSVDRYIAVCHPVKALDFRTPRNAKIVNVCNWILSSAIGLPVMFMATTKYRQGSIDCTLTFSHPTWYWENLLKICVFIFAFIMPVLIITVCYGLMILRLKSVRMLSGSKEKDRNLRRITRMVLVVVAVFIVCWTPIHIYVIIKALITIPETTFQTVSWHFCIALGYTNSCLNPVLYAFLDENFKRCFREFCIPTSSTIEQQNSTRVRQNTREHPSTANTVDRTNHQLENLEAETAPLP

Test [1] deals with Delta-type opioid receptor (Rattus norvegicus, UniProt P33533). The test is described as follows: Binding affinity for delta opioid receptor by displacing [3H]DADL was determined. Put shortly:
as §1

The nature of test [2]: Binding affinity for gamma-S binding assay.
Test [3] addresses Kappa-type opioid receptor (Cavia porcellus, UniProt P41144). The test is described as follows: Binding affinity for kappa opioid receptor by displacing [3H]U-69593 was determined. Put shortly: as §1
The nature of test [4]: Binding affinity for gamma-S binding assay; Inactive.

Delta-type opioid receptor, sequence (P33533 whole entry): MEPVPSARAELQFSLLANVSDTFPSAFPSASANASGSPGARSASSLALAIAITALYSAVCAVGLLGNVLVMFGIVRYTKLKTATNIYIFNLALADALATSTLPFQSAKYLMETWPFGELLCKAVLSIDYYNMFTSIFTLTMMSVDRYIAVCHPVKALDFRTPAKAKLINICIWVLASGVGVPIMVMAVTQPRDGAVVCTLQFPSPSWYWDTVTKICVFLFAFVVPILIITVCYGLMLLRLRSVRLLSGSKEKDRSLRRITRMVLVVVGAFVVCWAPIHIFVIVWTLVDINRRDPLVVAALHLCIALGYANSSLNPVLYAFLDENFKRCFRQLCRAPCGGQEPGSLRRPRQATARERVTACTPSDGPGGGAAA
Kappa-type opioid receptor, sequence (P41144 whole entry): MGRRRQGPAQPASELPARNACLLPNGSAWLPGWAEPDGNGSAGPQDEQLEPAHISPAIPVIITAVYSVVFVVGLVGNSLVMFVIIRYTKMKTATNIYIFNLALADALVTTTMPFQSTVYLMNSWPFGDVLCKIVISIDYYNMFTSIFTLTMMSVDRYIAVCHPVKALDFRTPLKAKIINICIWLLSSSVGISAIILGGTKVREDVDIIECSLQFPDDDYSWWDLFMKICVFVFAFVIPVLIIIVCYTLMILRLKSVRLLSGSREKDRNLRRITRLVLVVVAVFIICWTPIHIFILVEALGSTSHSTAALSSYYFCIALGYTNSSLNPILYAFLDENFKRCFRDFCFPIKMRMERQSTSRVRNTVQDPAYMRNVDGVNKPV

A word on the Ki: it is the equilibrium dissociation constant of an inhibitor or competing ligand from its target. Lower therefore signals a stronger hold on the target. Take `COc1ccc2c3c1O[C@H]1c4[nH]c5ccccc5c4CC4C(C2)N(C)CCC341` (some centres not stated) [Indole Derivative]: the Ki is above 5000 nM at Mu-type opioid receptor, 95 nM in test [1] and 290 nM in test [2].

Turning to `C[C@H]1c2c([nH]c3ccccc23)[C@@H]2Oc3c(O)ccc4c3C23CCN(C)C(C4)C13` (some centres not stated) [Indole Derivative], the figures for the Ki (on Mu-type opioid receptor; in test [1]; in test [2]) were 240 nM, 0.7 nM and 49 nM, respectively.

As for `C/C=C/C(=O)N1CCC23c4c5ccc(O)c4O[C@H]2c2[nH]c4ccccc4c2[C@H](C)C3C1C5` (some centres not stated), the Ki in test [1] turned out to be 2.3 nM; in test [3] it was 120 nM.

As to `CCCC[C@H]1c2c([nH]c3ccccc23)[C@@H]2Oc3c(OC)ccc4c3C23CCN(C)C(C4)C13` (some centres not stated) [Indole Derivative], the results for the Ki (at Mu-type opioid receptor; in test [4]; in test [1]) were above 4300 nM, above 750 nM and 370 nM, respectively.

As for `CN1CC[C@]23c4c5ccc(O)c4O[C@H]2c2[nH]c4ccccc4c2C[C@H]3[C@H]1C5`, the Ki in test [1] was 2.4 nM; in test [2], 15 nM.

As for `CCCC[C@H]1c2c([nH]c3ccccc23)[C@@H]2Oc3c(O)ccc4c3C23CCN(C)C(C4)C13` (some centres not stated) [Indole Derivative], the inhibitory constant (Ki) at Mu-type opioid receptor turned out to be 1100 nM; in test [1], 22 nM; in test [2], 46 nM.

Take `C[C@H]1c2c([nH]c3ccccc23)[C@@H]2Oc3c(O)ccc4c3C23CCN(CC2CC2)C(C4)C13` (some centres not stated): the Ki on Mu-type opioid receptor worked out at 66 nM; in test [1], 2.3 nM; in test [3], 36 nM.

Take `COc1ccc2c3c1O[C@H]1c4[nH]c5ccccc5c4[C@H](C)C4C(C2)N(C)CCC341` (some centres not stated) [Indole Derivative]: the results for the Ki (on Mu-type opioid receptor; in test [1]; in test [2]) were above 4800 nM, 27 nM and 330 nM, respectively.
